# Laboratory results as given in ChEMBL document CHEMBL4689842, “EUbOPEN Chemogenomics Library wave 1” (2021).
# Several values for one entry are separate records, joined by “and”; a condition that tells them apart may be missing. Equal entries are not always repeated.
# Columns and labels:
# Assay type in all cases: toxicity, cell-based
# [1] = test system: Fibroblast; assay: Multiplex assay against human fibroblast; details: 10 µM, compound concentration 10 uM
# In short: (§1)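 Live cells carried four stains from seeding: Hoechst33342, BioTracker Green Microtubule Cytoskeleton Dye, MitoTracker Red and Annexin V Alexa Fluor 680. They were imaged on a CQ1 microscope at 37°C and 5% CO2 after compound addition. Using CellPathfinder machine-learning gating, cells were split into Hoechst high-intensity objects or normal cells, normal cells into healthy, pyknosed or fragmented nuclei, and pyknosed cells into mitotic or apoptotic; tubulin, mitochondrial-mass and membrane-permeability phenotypes are per cents of healthy-nucleus cells.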
# [2] = test system: U2OS; assay: Multiplex assay against U2OS; details: human, 10 µM, compound concentration 10 uM; in short: as §1
# [3] = test system: HEK-293T; assay: Incucyte cell viability with HEK293T; details: human, 10 µM, compound concentration 10 uM; also: filed as whole numbers so only -1 and 0 and 1 occur
# [4] = test system: HEK-293T; assay: Multiplex assay against HEK293T; details: human, 10 µM, compound concentration 10 uM; in short: as §1;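 as to Population Tubulin-Different-Phenotype (%): share of the cells with healthy nuclei that show this phenotype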
# [5] = test system: U2OS; assay: Incucyte cell viability with U2OS; details: human, 10 µM, compound concentration 10 uM; also: filed as whole numbers so only -1 and 0 and 1 occur
# [6] = test system: Fibroblast; assay: Incucyte cell viability with human fibroblast; details: 10 µM, compound concentration 10 uM; also: filed as whole numbers so only -1 and 0 and 1 occur
# [7] = 0 h, replicate number 2, timepoint 0 hours
# [8] = 6 h, replicate number 1, timepoint 6 hours
# [9] = 12 h, replicate number 1, timepoint 12 hours
# [10] = 18 h, replicate number 1, timepoint 18 hours
# [11] = 24 h, replicate number 1, timepoint 24 hours
# [12] = 18 h, replicate number 2, timepoint 18 hours
# [13] = 24 h, replicate number 2, timepoint 24 hours
smiles,measurement,setting,value
CN(C)c1ncnc(-c2ccc3nc(Nc4cc(CN5CCN(C(=O)CC(F)(F)F)CC5)ccn4)[nH]c3c2)c1Cl [BAY-440],Population Apoptotic (%),"[1]; 12 h, replicate 1",72% and 67%
same,Population Fragmented Nuclei (%),"[1]; 12 h, replicate 1",31% and 20%
same,Population Healthy Nuclei (%),"[1]; 12 h, replicate 1",51% and 62%
same,Population Hoechst High Intensity Objects (%),"[1]; 12 h, replicate 1",10% and 13%
same,Population Membrane Permeable-Phenotype (%),"[1]; 12 h, replicate 1",29% and 17%
same,Population Mitochondria Different-Phenotype (%),"[1]; 12 h, replicate 1",6% and 3%
same,Population Mitotic Cells (%),"[1]; 12 h, replicate 1",27% and 32%
same,Population Normal (%),"[1]; 12 h, replicate 1",89% and 86%
same,Population Pyknosed Nuclei (%),"[1]; 12 h, replicate 1",17%
same,Total Cell Count,"[1]; 12 h, replicate 1",282 and 187
same,Population Apoptotic (%),"[1]; 12 h, replicate 2",83% and 50%
same,Population Fragmented Nuclei (%),"[1]; 12 h, replicate 2",48% and 40%
same,Population Healthy Nuclei (%),"[1]; 12 h, replicate 2",41% and 50%
same,Population Hoechst High Intensity Objects (%),"[1]; 12 h, replicate 2",24% and 35%
same,Population Membrane Permeable-Phenotype (%),"[1]; 12 h, replicate 2",25% and 18%
same,Population Mitochondria Different-Phenotype (%),"[1]; 12 h, replicate 2",33% and 18%
same,Population Normal (%),"[1]; 12 h, replicate 2",75% and 64%
same,Population Pyknosed Nuclei (%),"[1]; 12 h, replicate 2",10% and 9%
same,Population Tubulin-Different-Phenotype (%),"[1]; 12 h, replicate 2",50% and 86%
same,Total Cell Count,"[1]; 12 h, replicate 2",77 and 68
same,Population Apoptotic (%),"[1]; 24 h, replicate 1",58% and 50%
same,Population Fragmented Nuclei (%),"[1]; 24 h, replicate 1",31% and 22%
same,Population Healthy Nuclei (%),"[1]; 24 h, replicate 1",55% and 67%
same,Population Hoechst High Intensity Objects (%),"[1]; 24 h, replicate 1",14% and 11%
same,Population Membrane Permeable-Phenotype (%),"[1]; 24 h, replicate 1",18% and 10%
same,Population Mitochondria Different-Phenotype (%),"[1]; 24 h, replicate 1",7% and 0%
same,Population Mitotic Cells (%),"[1]; 24 h, replicate 1",41% and 50%
same,Population Normal (%),"[1]; 24 h, replicate 1",85% and 88%
same,Population Pyknosed Nuclei (%),"[1]; 24 h, replicate 1",12% and 10%
same,Total Cell Count,"[1]; 24 h, replicate 1",290 and 193
same,Population Apoptotic (%),"[1]; 24 h, replicate 2",75% and 37%
same,Population Fragmented Nuclei (%),"[1]; 24 h, replicate 2",52% and 48%
same,Population Healthy Nuclei (%),"[1]; 24 h, replicate 2",39% and 32%
same,Population Hoechst High Intensity Objects (%),"[1]; 24 h, replicate 2",37% and 36%
same,Population Membrane Permeable-Phenotype (%),"[1]; 24 h, replicate 2",22% and 14%
same,Population Mitotic Cells (%),"[1]; 24 h, replicate 2",25% and 62%
same,Population Normal (%),"[1]; 24 h, replicate 2",62% and 63%
same,Population Pyknosed Nuclei (%),"[1]; 24 h, replicate 2",8% and 18%
same,Total Cell Count,"[1]; 24 h, replicate 2",74 and 68
same,Population Apoptotic (%),"[2]; 12 h, replicate 1",23%
same,Population Fragmented Nuclei (%),"[2]; 12 h, replicate 1",5%
same,Population Healthy Nuclei (%),"[2]; 12 h, replicate 1",88% and 91%
same,Population Hoechst High Intensity Objects (%),"[2]; 12 h, replicate 1",3% and 1%
same,Population Mitochondria Different-Phenotype (%),"[2]; 12 h, replicate 1",32% and 17%
same,Population Mitotic Cells (%),"[2]; 12 h, replicate 1",76%
same,Population Normal (%),"[2]; 12 h, replicate 1",96% and 98%
same,Population Pyknosed Nuclei (%),"[2]; 12 h, replicate 1",6% and 3%
same,Total Cell Count,"[2]; 12 h, replicate 1",204 and 178
same,Population Fragmented Nuclei (%),"[2]; 12 h, replicate 2",10% and 7%
same,Population Healthy Nuclei (%),"[2]; 12 h, replicate 2",83% and 90%
same,Population Hoechst High Intensity Objects (%),"[2]; 12 h, replicate 2",8%
same,Population Mitochondria Different-Phenotype (%),"[2]; 12 h, replicate 2",38% and 19%
same,Population Mitotic Cells (%),"[2]; 12 h, replicate 2",66% and 100%
same,Population Normal (%),"[2]; 12 h, replicate 2",91%
same,Population Pyknosed Nuclei (%),"[2]; 12 h, replicate 2",1%
same,Total Cell Count,"[2]; 12 h, replicate 2",103 and 116
same,Population Apoptotic (%),"[2]; 24 h, replicate 1",37% and 26%
same,Population Fragmented Nuclei (%),"[2]; 24 h, replicate 1",7% and 2%
same,Population Healthy Nuclei (%),"[2]; 24 h, replicate 1",81% and 89%
same,Population Hoechst High Intensity Objects (%),"[2]; 24 h, replicate 1",3% and 2%
same,Population Mitotic Cells (%),"[2]; 24 h, replicate 1",62% and 73%
same,Population Normal (%),"[2]; 24 h, replicate 1",96% and 97%
same,Population Pyknosed Nuclei (%),"[2]; 24 h, replicate 1",8%
same,Total Cell Count,"[2]; 24 h, replicate 1",221 and 230
same,Population Fragmented Nuclei (%),"[2]; 24 h, replicate 2",8% and 3%
same,Population Healthy Nuclei (%),"[2]; 24 h, replicate 2",79% and 95%
same,Population Hoechst High Intensity Objects (%),"[2]; 24 h, replicate 2",6% and 8%
same,Population Mitochondria Different-Phenotype (%),"[2]; 24 h, replicate 2",50% and 33%
same,Population Mitotic Cells (%),"[2]; 24 h, replicate 2",50% and 100%
same,Population Normal (%),"[2]; 24 h, replicate 2",93% and 91%
same,Population Pyknosed Nuclei (%),"[2]; 24 h, replicate 2",11% and 1%
same,Total Cell Count,"[2]; 24 h, replicate 2",108 and 135
same,Growth Rate,[3]; [7],0
same,Growth Rate,[3]; [8],0
same,Growth Rate,[3]; [9],0
same,Growth Rate,[3]; [10],0
same,Growth Rate,[3]; [11],0
same,Population Apoptotic (%),"[4]; 12 h, replicate 1",24% and 18%
same,Population Fragmented Nuclei (%),"[4]; 12 h, replicate 1",30% and 12%
same,Population Hoechst High Intensity Objects (%),"[4]; 12 h, replicate 1",21% and 12%
same,Population Mitochondria Different-Phenotype (%),"[4]; 12 h, replicate 1",16% and 8%
same,Population Mitotic Cells (%),"[4]; 12 h, replicate 1",75% and 81%
same,Population Normal (%),"[4]; 12 h, replicate 1",78% and 87%
same,Population Pyknosed Nuclei (%),"[4]; 12 h, replicate 1",49% and 24%
same,Total Cell Count,"[4]; 12 h, replicate 1",575 and 589
same,Population Apoptotic (%),"[4]; 12 h, replicate 2",16% and 6%
same,Population Fragmented Nuclei (%),"[4]; 12 h, replicate 2",2% and 5%
same,Population Healthy Nuclei (%),"[4]; 12 h, replicate 2",79% and 89%
same,Population Hoechst High Intensity Objects (%),"[4]; 12 h, replicate 2",3% and 1%
same,Population Membrane Permeable-Phenotype (%),"[4]; 12 h, replicate 2",12% and 6%
same,Population Mitotic Cells (%),"[4]; 12 h, replicate 2",83% and 93%
same,Population Normal (%),"[4]; 12 h, replicate 2",96% and 98%
same,Total Cell Count,"[4]; 12 h, replicate 2",1131 and 1517
same,Population Fragmented Nuclei (%),"[4]; 24 h, replicate 1",29% and 10%
same,Population Membrane Permeable-Phenotype (%),"[4]; 24 h, replicate 1",10% and 16%
same,Population Mitotic Cells (%),"[4]; 24 h, replicate 1",66% and 89%
same,Population Normal (%),"[4]; 24 h, replicate 1",78% and 94%
same,Population Tubulin-Different-Phenotype (%),"[4]; 24 h, replicate 1",65% and 25%
same,Total Cell Count,"[4]; 24 h, replicate 1",555 and 720
same,Population Apoptotic (%),"[4]; 24 h, replicate 2",16%
same,Population Healthy Nuclei (%),"[4]; 24 h, replicate 2",76% and 79%
same,Population Hoechst High Intensity Objects (%),"[4]; 24 h, replicate 2",4% and 2%
same,Population Membrane Permeable-Phenotype (%),"[4]; 24 h, replicate 2",8% and 13%
same,Population Mitotic Cells (%),"[4]; 24 h, replicate 2",83%
same,Population Normal (%),"[4]; 24 h, replicate 2",95% and 97%
same,Total Cell Count,"[4]; 24 h, replicate 2",1110 and 2572
same,Growth Rate,[5]; [7],0
same,Growth Rate,[5]; [8],0
same,Growth Rate,"[5]; 6 h, replicate number 2, timepoint 6 hours",1
same,Growth Rate,[5]; [9],0
same,Growth Rate,"[5]; 12 h, replicate number 2, timepoint 12 hours",1
same,Growth Rate,[5]; [10],0
same,Growth Rate,[5]; [12],1
same,Growth Rate,[5]; [11],0
same,Growth Rate,[5]; [13],1
same,Growth Rate,"[6]; 0 h, replicate number 1, timepoint 0 hours",0
same,Growth Rate,[6]; [8],1
same,Growth Rate,[6]; [9],1
same,Growth Rate,[6]; [10],1
same,Growth Rate,[6]; [12],0
same,Growth Rate,[6]; [11],1
same,Growth Rate,[6]; [13],0
